Assay results as given in ChEMBL document CHEMBL1127409 (J Med Chem, 1994).

How the values were obtained:
Glutamate NMDA receptor [1] = assay: Affinity for the glycine binding site of NMDA receptor by inhibition of [3H]5,7-dichlorokynurenic acid ([3H]DCKA) binding to rat brain synaptic membrane
[2] = system: Glutamate NMDA receptor (Mus musculus); assay: In vivo inhibition of NMDA-induced seizures
[3] = The compound was tested for its affinity for the glutamic acid binding site of the non-NMDA receptor by using [3H]-kainic acid as radioligand; set-up: species or system Rattus norvegicus
Procedure, shortened: (§1)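 Selectivity radioligand binding, run like the [3H]DCKA assay on rat brain synaptic membranes. [3H]CGP-39653 labels the NMDA glutamic acid site; [3H]AMPA and [3H]kainic acid label non-NMDA receptors.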

[4] = The compound was tested for its affinity for the glutamic acid binding site of the non-NMDA receptor by using [3H]AMPA as radioligand; set-up: species or system Rattus norvegicus; procedure, shortened: as §1
Glutamate NMDA receptor [5] = assay: The compound was tested for its functional antagonism of the NMDA receptor by using [3H]-MK-801 as radioligand
Glutamate NMDA receptor [6] = assay: The compound was tested for its affinity for the glutamic acid binding site of the NMDA receptor by using [3H]CGP-39653 as radioligand; assay type: protein-complex assay; procedure, shortened: as §1

SMILES	Ki (Glutamate NMDA receptor [1]) [µM]	also measured
O=C(Nc1ccccc1)C1CCc2cc(Br)cc3[nH]c(=O)c(=O)n1c23 (stereo not drawn)	2.1	–
O=C(O)C1CCc2cc(Br)cc3[nH]c(=O)c(=O)n1c23 (stereo not drawn)	0.03	–
O=C(C[C@@H]1CCc2cc(Br)cc3[nH]c(=O)c(=O)n1c23)Nc1ccccc1	0.00096	–
O=C(O)C[C@@H]1CCc2cc(Br)cc3[nH]c(=O)c(=O)n1c23	0.0023	ED50 [2]: 26 mg/kg
O=C(Nc1ccccc1)N[C@H]1C[C@H](C(=O)O)Nc2cc(Cl)cc(Cl)c21	0.002	–
O=c1[nH]c2cc(Br)cc3c2n(c1=O)CC3	> 3	–
O=C(O)c1cc(O)c2c(Cl)cc(Cl)cc2n1	0.04	–
O=C(O)CCC1CCc2cc(Br)cc3[nH]c(=O)c(=O)n1c23 (stereo not drawn)	0.038	–
O=C(CCC1CCc2cc(Br)cc3[nH]c(=O)c(=O)n1c23)Nc1ccccc1 (stereo not drawn)	0.32	–
O=C(Nc1ccccc1)C1Cc2cc(Br)cc3[nH]c(=O)c(=O)n1c23 (stereo not drawn)	0.93	–
O=C(NCC1CCc2cc(Br)cc3[nH]c(=O)c(=O)n1c23)c1ccccc1 (stereo not drawn)	0.19	–
O=C(O)C[C@H]1CCc2cc(Br)cc3[nH]c(=O)c(=O)n1c23	0.0096	–
O=C(O)CC1CCc2cc(Br)cc3[nH]c(=O)c(=O)n1c23 (stereo not drawn)	0.0099	IC50 [3]: > 30 µM; IC50 [4]: 4.6 µM; IC50 (Glutamate NMDA receptor [5]): 4.1 µM; IC50 (Glutamate NMDA receptor [6]): > 30 µM; ED50 [2]: 64 mg/kg
Oc1nc2cc(Cl)c(Cl)cc2nc1O [2,3-DIHYDROXY-6,7-DICHLOROQUINOXALINE]	0.16	–
O=C(NCC1Cc2cc(Br)cc3[nH]c(=O)c(=O)n1c23)c1ccccc1 (stereo not drawn)	> 2	–
O=C(NCC1Cc2cc(Br)cc3[nH]c(=O)c(=O)n1c23)Nc1ccccc1 (stereo not drawn)	0.43	–
O=C(CC1CCc2cc(Br)cc3[nH]c(=O)c(=O)n1c23)Nc1ccccc1 (stereo not drawn)	0.0026	IC50 [3]: > 25 µM; IC50 [4]: 4.6 µM; IC50 (Glutamate NMDA receptor [5]): 1.7 µM; IC50 (Glutamate NMDA receptor [6]): > 25 µM
O=C(NCC1CCc2cc(Br)cc3[nH]c(=O)c(=O)n1c23)Nc1ccccc1 (stereo not drawn)	0.48	–
O=c1[nH]c2cc(Br)cc3c2n(c1=O)CCC3	0.71	–
O=C(C[C@H]1CCc2cc(Br)cc3[nH]c(=O)c(=O)n1c23)Nc1ccccc1	0.082	–
O=C(O)CC1Cc2cc(Br)cc3[nH]c(=O)c(=O)n1c23 (stereo not drawn)	0.0073	–
O=C(O)C1Cc2cc(Br)cc3[nH]c(=O)c(=O)n1c23 (stereo not drawn)	0.083	–
O=C(CC1Cc2cc(Br)cc3[nH]c(=O)c(=O)n1c23)Nc1ccccc1 (stereo not drawn)	0.17	–
